Source: PubChem
An excerpt weighted towards active compounds, which were near 6.7% of everything screened.
NR3A LBD binder: modulators (binders) of human NR3A ligand-binding domain; Tm shift relative to glycine control, % at 25 µM; AID 1259313; actives 2.5% (n = 340,000); NR3A LBD differential scanning fluorimetry, Tm shift; 0% = protein alone, 100% = glycine-bound protein;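 active = melting temperature shift of at least 10% of the positive control shift, at one fixed dose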
CHOP inh: blocks CHOP induction under ER stress | CHO-K1 CHOP-promoter luciferase, tunicamycin-induced, 15-18 h | inhibition, % at 10 µM | actives 3.8% (n = 220,000);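 active = compounds that reduced the stress-induced luciferase reporter signal by more than about 70% of percent inhibition, limit read from the data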;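 also: 0% = tunicamycin plus vehicle and 100% = wells without tunicamycin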
Beta cell apopt: beta cell apoptosis inhibition; INS-1E cytokine-induced death, ATP luminescence, 48 h; percent of positive-control rescue, neutral wells zero; protection from apoptosis, % (test concentration not listed); actives 0.8% (n = 300,000);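 active = Every replicate reaches about 75%, or at least half do and their mean reaches it too, limit read from the data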;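 also: 0% = cytokine-treated negative control wells and 100% = positive control rescue; higher means more ATP so stronger rescue from cytokine killing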
T cruzi inh: T. cruzi replication inhibition | T. cruzi beta-gal in NIH3T3, luminescence, 90 h | inhibition, % (test concentration not listed) | actives 1.4% (n = 300,000) | AID 1885;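 active = mean inhibition across valid replicates above about 55%, limit read from the data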;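 also: signal also drops with host cell toxicity which is not excluded here; 0% = plate median of DMSO wells and 100% = zero luminescence signal; higher percent means less beta-gal luminescence so fewer parasites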
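Test system: β-gal T. cruzi (Tulahuen C4) inside NIH/3T3 cells / Quantity: 5,000 cells/well / Measured by: luminescence from GalScreen with 0.05% NP40, read after 60 min / Medium: DMEM plus 2% FBS / Measure: parasite load inhibition, % / Reagent: Tulahuen C4 trypomastigotes, 5000/well / Schedule: co-culture of at least 90 h after 3 h attachment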
CSC inhib: blocks cancer stem cells; inhibition, % at 7.5 µM; AID 2717; cancer stem cell-like cells viability, luminescence; actives 1.1% (n = 300,000); in the data active = inhibition above about 75%; tested in HMLE shEcad cells
PREPL inh: inhibitors of human prolyl oligopeptidase-like enzyme PREPL; AID 2751; recombinant PREPL, fluorescence polarization activity-based probe; actives 0.68% (n = 320,000); inhibition, % at 5.96 µM; in the data active = inhibition above about 43%;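 also: 0% = enzyme with DMSO and 100% = wells lacking enzyme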
Target sequence (Q4J6C6 whole entry, looked up): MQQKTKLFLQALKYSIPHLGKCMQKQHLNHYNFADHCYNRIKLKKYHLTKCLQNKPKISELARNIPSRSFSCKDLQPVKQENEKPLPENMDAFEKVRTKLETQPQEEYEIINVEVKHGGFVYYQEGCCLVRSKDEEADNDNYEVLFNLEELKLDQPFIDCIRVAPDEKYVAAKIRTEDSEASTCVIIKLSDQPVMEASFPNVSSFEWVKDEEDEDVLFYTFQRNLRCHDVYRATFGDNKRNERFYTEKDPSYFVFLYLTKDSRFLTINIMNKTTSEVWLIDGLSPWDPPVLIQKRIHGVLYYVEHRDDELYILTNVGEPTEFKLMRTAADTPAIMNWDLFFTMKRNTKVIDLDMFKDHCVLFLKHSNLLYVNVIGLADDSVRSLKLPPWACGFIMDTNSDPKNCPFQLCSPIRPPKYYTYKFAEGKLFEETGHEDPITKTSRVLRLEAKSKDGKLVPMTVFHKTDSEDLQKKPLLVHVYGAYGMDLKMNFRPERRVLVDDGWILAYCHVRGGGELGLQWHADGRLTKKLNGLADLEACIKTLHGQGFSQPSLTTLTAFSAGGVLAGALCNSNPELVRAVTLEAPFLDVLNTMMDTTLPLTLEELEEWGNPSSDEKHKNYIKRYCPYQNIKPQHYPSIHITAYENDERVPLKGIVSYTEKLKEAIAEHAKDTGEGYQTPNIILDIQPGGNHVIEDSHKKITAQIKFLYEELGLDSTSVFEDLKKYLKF
Starred values were filed as active, the others as inactive.

Screening O=C(NCCCN1CCOCC1)c1ccc2ccccc2c1 returned NR3A LBD binder 1, Beta cell apopt -2, T cruzi inh -1, CSC inhib -5 and PREPL inh 12.
`O=c1[nH][nH]c(=O)c2c1[nH]c(=S)n2Cc1ccccc1` gave NR3A LBD binder -2.
CCN(CC)CCCNC(=O)c1cc2c(-c3ccc(Cl)cc3)nn(C)c2s1 was read as NR3A LBD binder 0, CHOP inh 2, Beta cell apopt 28, T cruzi inh 42, CSC inhib 98* and PREPL inh -60.
`CCCCn1c(SCC(=O)Nc2ccc(NC(C)=O)cc2)nc2ccccc2c1=O` gave NR3A LBD binder 33*, Beta cell apopt 0, T cruzi inh 3, CSC inhib 8 and PREPL inh 5.
CCCNS(=O)(=O)c1cc(CN2C(=O)c3cccnc3C2=O)ccc1OC was read as NR3A LBD binder 0, Beta cell apopt -9, T cruzi inh -7, CSC inhib -1 and PREPL inh -9.
Screening CN1CCN(S(=O)(=O)c2ccc(Sc3nnnn3-c3ccccc3)c([N+](=O)[O-])c2)CC1 returned NR3A LBD binder 0, CHOP inh 107*, T cruzi inh -20, CSC inhib 46 and PREPL inh -3.
For CCCCCCCC/C=C\CCCCCCCC(=O)NCCO the results were NR3A LBD binder 10*, CHOP inh 31, Beta cell apopt -2, CSC inhib -7 and PREPL inh 13.
`COc1ccc(C2C(C#N)=C(N)Oc3c2ccc2cccnc32)cc1OC` (configuration not stated) gave NR3A LBD binder -1, CHOP inh -4, Beta cell apopt 99*, T cruzi inh -37, CSC inhib 51 and PREPL inh 11.
Screening Cc1sc2nc(CSCC(=O)NC3(C#N)CCCCC3)[nH]c(=O)c2c1C returned NR3A LBD binder -3, Beta cell apopt -3, CSC inhib 1 and PREPL inh 21.
`CN(CC1CCOCC1)C(=O)CC1C(=O)NCCN1CC1CCCCC1` (configuration not stated) gave NR3A LBD binder -2, CHOP inh -5, T cruzi inh -19, CSC inhib -2 and PREPL inh 8.
Cc1cc(/C=N/Nc2ccc([N+](=O)[O-])cn2)c(C)n1-c1ccc(C(=O)O)cc1 was read as NR3A LBD binder -3, CHOP inh 3, Beta cell apopt -1, T cruzi inh -1, CSC inhib 11 and PREPL inh 21.
`COC(=O)c1sc(NC(=S)NNC(=O)c2c(Br)c(C)nn2C)c(C(=O)OC)c1C` gave NR3A LBD binder 12*, Beta cell apopt -1, T cruzi inh -9, CSC inhib -6 and PREPL inh 19.
`COc1ccc(N(CC(=O)N/N=C(\C)c2ccc(OC)c(OC)c2)S(=O)(=O)c2ccccc2)cc1` gave NR3A LBD binder 4, Beta cell apopt -8, T cruzi inh 3, CSC inhib 2 and PREPL inh -3.
For CN(C)S(=O)(=O)N1CCCC(C(=O)c2ccc(-c3ccccc3)cc2)C1 (configuration not stated) the results were NR3A LBD binder 0, CHOP inh 8, Beta cell apopt 8, T cruzi inh 2, CSC inhib -2 and PREPL inh 15.
`CCc1ccc2oc(-c3cc(N)ccc3O)nc2c1` gave NR3A LBD binder -5, CHOP inh 78*, Beta cell apopt -8, T cruzi inh 5, CSC inhib 12 and PREPL inh 19.
For Oc1oc(-c2cccc3ccccc23)nc1/C=N/c1nccs1 the results were NR3A LBD binder 11*, CHOP inh 90*, Beta cell apopt -7, T cruzi inh -14, CSC inhib -2 and PREPL inh 6.
For COc1ccc(Br)cc1C1NC(=O)c2c(sc3c2CCN(C)C3)N1 (configuration not stated) the results were NR3A LBD binder 0.
